How the values were obtained:
Mus sp. = assay: (§1) Inhibition of the edema formation by compound was determined in mice; format: functional, organism-based
Procedure, shortened: (§2)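 Mice given ionophore on the ear with topical coapplication of compound at 100, 300 and 600 µg/cm², vehicle and ionophore controls alongside. Euthanized at 24 h. Ear weight taken as edema. Peroxidase (granulocytes) and elastase (neutrophils) activities measured in ear homogenates. N = 8–10 mice per group, mean ± SEM.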

[1] = Bioavailability of compound in dog was determined after peroral administration; format: ADME, organism-based, Canis lupus familiaris; settings: in vivo, po
Procedure, shortened: (§3)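 Dogs dosed iv at 2 mg/kg or orally at 2 mg/kg. Plasma parameters derived were half-life, Cmax, Tmax and oral bioavailability (F).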

[2] = Half life period of compound was determined after peroral administration at 2 mg/kg; format: ADME, organism-based, Canis lupus familiaris; parameters: dose 2 mg/kg, route oral; settings: dog, in vivo, po; procedure, shortened: as §3
[3] = Half life period of compound was determined after peroral administration; format: ADME, organism-based; settings: rat, in vivo, po
Procedure, shortened: (§4)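 Rats, n = 3 per route, dosed by iv injection at 3 mg/kg or oral gavage at 5 mg/kg. Plasma analysed by LC/MS–MS with LXA₄ as internal standard on a C18 column (10–80% gradient over 2 min). For methyl ester dosing, the plasma acid formed by hydrolysis was the analyte quantified. Outputs: T1/2, clearance, AUCall, Cmax, Tmax, F.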

[4] = Half life period of compound was determined after intravenous administration at 2 mg/kg; format: ADME, organism-based, Canis lupus familiaris; parameters: dose 2 mg/kg, route intravenous; settings: dog, in vivo; procedure, shortened: as §3
[5] = Tmax was measured in rats after peroral administration at 5 mg/kg; format: ADME, organism-based; parameters: dose 5 mg/kg, route oral; settings: rat, in vivo, po; procedure, shortened: as §4
[6] = Half life period of compound was determined at a dose of 3 mg/kg by intravenous administration; format: ADME, organism-based; parameters: dose 3 mg/kg, route intravenous; settings: rat, in vivo; procedure, shortened: as §4
[7] = F value of compound in rats was determined after peroral administration; format: ADME, organism-based; settings: rat, in vivo, po; procedure, shortened: as §4
[8] = Area under curve after intravenous administration at 3 mg/kg; format: ADME, organism-based; parameters: dose 3 mg/kg, route intravenous; settings: rat, in vivo; procedure, shortened: as §4
Rattus norvegicus = assay: Compound clearance in rats was measured after intravenous administration at 3 mg/kg; format: ADME, organism-based; parameters: dose 3 mg/kg, route intravenous; settings: in vivo; procedure, shortened: as §4
[9] = Oral bioavailability in rat; format: ADME, organism-based; settings: in vivo; procedure, shortened: as §4
Mus musculus = assay: as §1; format: functional, organism-based; procedure, shortened: as §2
[10] = Bioavailability value of compound in rats was determined after peroral administration; format: ADME, organism-based; settings: rat, in vivo, po; procedure, shortened: as §4

Row | SMILES | ED50 (Mus sp.) | bioavailability [1] | half-life [2] | half-life [3] | half-life [4] | Tmax [5] | half-life [6] | bioavailability [7] | AUC [8] | Cl (Rattus norvegicus) | bioavailability [9] | IC50 (Mus musculus) | bioavailability [10]
1 | O=C(O)COC[C@H](O)[C@H](O)/C=C/C=C/C#C/C=C/[C@H](O)COc1ccc(F)cc1 | < 300 µg/cm² | 40% | 3.2 h | 2.2 h | 2.7 h | 1.3 h | 2.3 h | 14% | 7000 ng·h/mL | 7 mL/min/kg |  |  | 
2 | O=C(O)CCC[C@H](O)[C@H](O)/C=C/C=C/C#C/C=C/[C@@H](O)COc1ccc(F)cc1 |  |  |  | 1.8 h |  | 0.5 h | 0.1 h |  | 900 ng·h/mL | 58 mL/min/kg | 28% |  | 
3 | O=C(O)COC[C@H](O)[C@H](O)/C=C/C=C/C=C/C=C/[C@H](O)COc1ccc(F)cc1 |  |  |  | 1.1 h |  | 0.5 h | 1.3 h |  | 1000 ng·h/mL | 50 mL/min/kg | 4% | < 300 ug cm**-2 | 
4 | COC(=O)CCCC(O)C(O)/C=C/C=C/C=C/C=C/[C@H](O)COc1ccc(F)cc1 (single isomer, unassigned) |  |  |  | 0.5 h |  | 0.5 h | 0.3 h |  | 1000 ng·h/mL | 51 mL/min/kg | 12% |  | 
5 | O=C(O)CCCC(O)C(O)/C=C/C=C/C=C/C=C/[C@H](O)COc1ccc(F)cc1 (single isomer, unassigned) |  |  |  | 1.1 h |  | 1 h | 0.2 h |  | 1800 ng·h/mL | 28 mL/min/kg |  |  | 13%

Reference: ChEMBL document CHEMBL1149150, “Novel 3-oxa lipoxin A4 analogues with enhanced chemical and metabolic stability have anti-inflammatory activity in vivo” (J Med Chem, 2004)
